Entries after “also recorded” stand apart in the source; their conditions may differ.
Tests used:
[1] = Safety: treatment-emergent adverse events, NCI CTCAE v4.03; format: in vivo, human (Chinese patients)
Outline: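 Patients took oral test compound at 320 mg QD or 160 mg BID until progression or unacceptable toxicity. AEs were graded per NCI CTCAE v4.03, and treatment-emergent AEs were summarized. AEs of special interest included haemorrhage, atrial fibrillation/flutter, hypertension, second primary malignancies, tumour lysis syndrome, infections and cytopenias. Percentages use patients receiving ≥1 dose as the denominator.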

[2] = format: in vivo, human (Chinese patients)

SMILES: C=CC(=O)N1CCC([C@@H]2CCNc3c(C(N)=O)c(-c4ccc(Oc5ccccc5)cc4)nn32)CC1 [zanubrutinib]
- Pneumonia, TEAE any grade ([1]; 320 mg QD (n = 10)): 3 (30.0) n (%)
- Pneumonia, grade ≥ 3 TEAE ([1]; 320 mg QD (n = 10)): 0 (0.0) n (%)
- Rash, TEAE any grade ([1]; 320 mg QD (n = 10)): 2 (20.0) n (%)
- Second primary malignancies, any grade TEAE of special interest ([1]; 320 mg QD (n = 10)): 0 (0.0) n (%)
- Thrombocytopenia, grade ≥ 3 TEAE ([1]; 320 mg QD (n = 10)): 1 (10.0) n (%)
- Tumour lysis syndrome, any grade TEAE of special interest ([1]; 320 mg QD (n = 10)): 0 (0.0) n (%)
- Upper respiratory tract infection, TEAE any grade ([1]; 320 mg QD (n = 10)): 5 (50.0) n (%)
- Upper respiratory tract infection, grade ≥ 3 TEAE ([1]; 320 mg QD (n = 10)): 2 (20.0) n (%)
- Weight increased, TEAE any grade ([1]; 320 mg QD (n = 10)): 3 (30.0) n (%)
- White blood cell count decreased, TEAE any grade ([1]; 320 mg QD (n = 10)): 3 (30.0) n (%)
- White blood cell count decreased, grade ≥ 3 TEAE ([1]; 320 mg QD (n = 10)): 1 (10.0) n (%)
- White blood cell count increased, grade ≥ 3 TEAE ([1]; 320 mg QD (n = 10)): 1 (10.0) n (%)
- Anaemia, TEAE any grade ([1]; Total (N = 44)): 16 (36.4) n (%)
- Anaemia, grade ≥ 3 TEAE ([1]; Total (N = 44)): 5 (11.4) n (%)
- Atrial fibrillation/flutter, any grade TEAE of special interest ([1]; Total (N = 44)): 0 (0.0) n (%)
- Cough, TEAE any grade ([1]; Total (N = 44)): 8 (18.2) n (%)
- Cytopenias: Anaemia, any grade TEAE of special interest ([1]; Total (N = 44)): 18 (40.9) n (%)
- Cytopenias: Neutropenia, any grade TEAE of special interest ([1]; Total (N = 44)): 25 (56.8) n (%)
- Cytopenias: Thrombocytopenia, any grade TEAE of special interest ([1]; Total (N = 44)): 12 (27.3) n (%)
- Haemorrhage, any grade TEAE of special interest ([1]; Total (N = 44)): 15 (34.1) n (%)
- Hematuria, TEAE any grade ([1]; Total (N = 44)): 9 (20.5) n (%)
- Hypertension, any grade TEAE of special interest ([1]; Total (N = 44)): 1 (2.3) n (%)
- Hyperuricemia, TEAE any grade ([1]; Total (N = 44)): 9 (20.5) n (%)
- Infections, any grade TEAE of special interest ([1]; Total (N = 44)): 26 (59.1) n (%)
- Major haemorrhage, any grade TEAE of special interest ([1]; Total (N = 44)): 1 (2.3) n (%)
- Neutropenia, grade ≥ 3 TEAE ([1]; Total (N = 44)): 4 (9.1) n (%)
- Neutrophil count decreased, TEAE any grade ([1]; Total (N = 44)): 24 (54.5) n (%)
- Neutrophil count decreased, grade ≥ 3 TEAE ([1]; Total (N = 44)): 11 (25.0) n (%)
- Patients with ≥1 TEAE of special interest, any grade ([1]; Total (N = 44)): 40 (90.9) n (%)
- Patients with ≥1 any‐grade TEAE ([1]; Total (N = 44)): 43 (97.7) n (%)
- Patients with ≥1 grade 3 or higher TEAE ([1]; Total (N = 44)): 24 (54.5) n (%)
- Platelet count decreased, TEAE any grade ([1]; Total (N = 44)): 10 (22.7) n (%)
- Platelet count decreased, grade ≥ 3 TEAE ([1]; Total (N = 44)): 2 (4.5) n (%)
- Pneumonia, TEAE any grade ([1]; Total (N = 44)): 9 (20.5) n (%)
- Pneumonia, grade ≥ 3 TEAE ([1]; Total (N = 44)): 3 (6.8) n (%)
- Rash, TEAE any grade ([1]; Total (N = 44)): 10 (22.7) n (%)
- Second primary malignancies, any grade TEAE of special interest ([1]; Total (N = 44)): 0 (0.0) n (%)
- Thrombocytopenia, grade ≥ 3 TEAE ([1]; Total (N = 44)): 2 (4.5) n (%)
- Tumour lysis syndrome, any grade TEAE of special interest ([1]; Total (N = 44)): 0 (0.0) n (%)
- Upper respiratory tract infection, TEAE any grade ([1]; Total (N = 44)): 15 (34.1) n (%)
- Upper respiratory tract infection, grade ≥ 3 TEAE ([1]; Total (N = 44)): 4 (9.1) n (%)
- Weight increased, TEAE any grade ([1]; Total (N = 44)): 8 (18.2) n (%)
- White blood cell count decreased, TEAE any grade ([1]; Total (N = 44)): 14 (31.8) n (%)
- White blood cell count decreased, grade ≥ 3 TEAE ([1]; Total (N = 44)): 2 (4.5) n (%)
- White blood cell count increased, grade ≥ 3 TEAE ([1]; Total (N = 44)): 3 (6.8) n (%)
- AEs leading to dose reduction ([1]; all 44 patients): no AEs leading to dose reduction
- neutrophil count decreased, most common adverse event (any grade) ([1]; all 44 patients): 54.5%
- neutrophil count decreased, most common grade 3 or higher AE ([1]; all 44 patients): 25.0%
- patients with AEs leading to dose interruption ([1]; all 44 patients): 18.2%
- patients with AEs leading to treatment discontinuation ([1]; all 44 patients): 4.5%
- reports of second primary malignancies, tumour lysis syndrome, atrial fibrillation/flutter ([1]; all 44 patients): no reports
- grade of haemorrhagic events ([1]; all events except one non‐serious grade 3 purpura): grade 1–2; also recorded: grade 1 or 2
- dose‐limiting toxicity (DLT) events ([1]; part I, 160 mg BID and 320 mg QD): No DLT events
- half-life ([2]; human, plasma, oral): 138 to 204 min
- time of C max post dose ([2]; oral 160 mg and 320 mg doses): ~ 2 h

From PMC9321909 (British Journal of Haematology, 2022)
